Assay [1] addresses AP2-associated protein kinase 1 (Homo sapiens) (UniProt Q2M2I8). Kind of assay: Inhibition of T7 bacteriophage fused human AAK1 at 10 uM by KINOMEscan analysis relative to control.
The test system of assay [2] is Tyrosine-protein kinase ABL1 (Homo sapiens), P00519 [F317I]. Kind of assay: Inhibition of T7 bacteriophage fused human phosphorylated ABL1 F317I mutant at 10 uM by KINOMEscan analysis relative to control.
The test system of assay [3] is Tyrosine-protein kinase ABL1 (Homo sapiens), P00519 [Q252H]. Kind of assay: Inhibition of T7 bacteriophage fused human phosphorylated ABL1 Q252H mutant at 10 uM by KINOMEscan analysis relative to control.
The test system of assay [4] is Tyrosine-protein kinase ABL1 (Homo sapiens), P00519 [T315I]. Briefly: Inhibition of T7 bacteriophage fused human phosphorylated ABL1 T315I mutant at 10 uM by KINOMEscan analysis relative to control.
Assay [5] has as its target Activin receptor type-2B (Homo sapiens) (UniProt Q13705). Briefly: Inhibition of T7 bacteriophage fused human ACVR2B at 10 uM by KINOMEscan analysis relative to control.
Assay [6] addresses RAC-alpha serine/threonine-protein kinase (Homo sapiens) (UniProt P31749). Kind of assay: Inhibition of T7 bacteriophage fused human AKT1 at 10 uM by KINOMEscan analysis relative to control.
Assay [7] has as its target ALK tyrosine kinase receptor (Homo sapiens) (UniProt Q9UM73). Kind of assay: Inhibition of T7 bacteriophage fused human ALK at 10 uM by KINOMEscan analysis relative to control.
In assay [8] the target is Aurora kinase C (Homo sapiens) (UniProt Q9UQB9). Kind of assay: Inhibition of T7 bacteriophage fused human AURKC at 10 uM by KINOMEscan analysis relative to control.
The target in assay [9] is Calcium/calmodulin-dependent protein kinase type II subunit alpha (Homo sapiens) (UniProt Q9UQM7). Briefly: Inhibition of T7 bacteriophage fused human CAMK2A at 10 uM by KINOMEscan analysis relative to control.
Assay [10] deals with Dual specificity protein kinase CLK4 (Homo sapiens) (UniProt Q9HAZ1). Briefly: Inhibition of T7 bacteriophage fused human CLK4 at 10 uM by KINOMEscan analysis relative to control.
Assay [11] has as its target Casein kinase I isoform gamma-2 (Homo sapiens) (UniProt P78368). Kind of assay: Inhibition of T7 bacteriophage fused human CSNK1G2 at 10 uM by KINOMEscan analysis relative to control.
Assay [12] concerns the target Serine/threonine-protein kinase DCLK2 (Homo sapiens) (UniProt Q8N568). Kind of assay: Inhibition of T7 bacteriophage fused human DCAMKL2 at 10 uM by KINOMEscan analysis relative to control.
Assay [13] has as its target Epithelial discoidin domain-containing receptor 1 (Homo sapiens) (UniProt Q08345). Kind of assay: Inhibition of T7 bacteriophage fused human DDR1 at 10 uM by KINOMEscan analysis relative to control.
Assay [14] deals with Discoidin domain-containing receptor 2 (Homo sapiens) (UniProt Q16832). Briefly: Inhibition of T7 bacteriophage fused human DDR2 at 10 uM by KINOMEscan analysis relative to control.
The test system of assay [15] is Epidermal growth factor receptor (Homo sapiens), P00533 [L858R,T790M]. Briefly: Inhibition of T7 bacteriophage fused human EGFR L858R/T790M mutant at 10 uM by KINOMEscan analysis relative to control.
The target in assay [16] is Serine/threonine-protein kinase Nek9 (Homo sapiens) (UniProt Q8TD19). Briefly: Inhibition of T7 bacteriophage fused human NEK9 at 10 uM by KINOMEscan analysis relative to control.
The target in assay [17] is 3-phosphoinositide-dependent protein kinase 1 (Homo sapiens) (UniProt O15530). Kind of assay: Inhibition of T7 bacteriophage fused human PDPK1 at 10 uM by KINOMEscan analysis relative to control.
Target sequence in this assay (O15530 whole entry, the tested form may be a part, canonical isoform): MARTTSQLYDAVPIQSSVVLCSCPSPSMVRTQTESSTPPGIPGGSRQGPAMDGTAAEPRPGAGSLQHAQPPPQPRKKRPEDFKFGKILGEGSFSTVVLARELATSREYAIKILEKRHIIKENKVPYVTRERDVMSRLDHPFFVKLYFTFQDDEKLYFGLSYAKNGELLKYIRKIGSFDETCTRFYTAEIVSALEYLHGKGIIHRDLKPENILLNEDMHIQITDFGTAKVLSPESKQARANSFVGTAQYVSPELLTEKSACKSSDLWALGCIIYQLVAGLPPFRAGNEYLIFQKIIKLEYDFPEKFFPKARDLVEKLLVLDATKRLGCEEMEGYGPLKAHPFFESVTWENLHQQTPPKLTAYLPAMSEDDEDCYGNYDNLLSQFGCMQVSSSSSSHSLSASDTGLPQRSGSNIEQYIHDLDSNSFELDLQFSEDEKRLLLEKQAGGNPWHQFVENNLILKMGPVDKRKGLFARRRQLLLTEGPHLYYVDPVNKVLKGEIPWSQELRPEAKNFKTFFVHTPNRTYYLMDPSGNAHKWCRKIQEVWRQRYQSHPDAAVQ
Assay [18] has as its system Phosphatidylinositol 4,5-bisphosphate 3-kinase catalytic subunit alpha isoform (Homo sapiens), P42336 [M1043I]. Kind of assay: Inhibition of T7 bacteriophage fused human PIK3CA M1043I mutant at 10 uM by KINOMEscan analysis relative to control.
Assay [19] concerns the target Serine/threonine-protein kinase pim-3 (Homo sapiens) (UniProt Q86V86). Kind of assay: Inhibition of T7 bacteriophage fused human PIM3 at 10 uM by KINOMEscan analysis relative to control.
Assay [20] concerns the target Serine/threonine-protein kinase PknB (Mycobacterium tuberculosis) (UniProt P9WI81). Briefly: Inhibition of T7 bacteriophage fused […] tuberculosis PKNB at 10 uM by KINOMEscan analysis relative to control.
For assay [21], the target named is Serine/threonine-protein kinase PLK3 (Homo sapiens) (UniProt Q9H4B4). Kind of assay: Inhibition of T7 bacteriophage fused human PLK3 at 10 uM by KINOMEscan analysis relative to control.
Assay [22] addresses Protein kinase C eta type (Homo sapiens) (UniProt P24723). Briefly: Inhibition of T7 bacteriophage fused human PRKCH at 10 uM by KINOMEscan analysis relative to control.
In assay [23] the target is Protein-tyrosine kinase 2-beta (Homo sapiens) (UniProt Q14289). Kind of assay: Inhibition of T7 bacteriophage fused human PYK2 at 10 uM by KINOMEscan analysis relative to control.
For assay [24], the target named is Serine/threonine-protein kinase SIK3 (Homo sapiens) (UniProt Q9Y2K2). Kind of assay: Inhibition of T7 bacteriophage fused human QSK at 10 uM by KINOMEscan analysis relative to control.
The test system of assay [25] is Proto-oncogene tyrosine-protein kinase receptor Ret (Homo sapiens), P07949 [V804M]. Kind of assay: Inhibition of T7 bacteriophage fused human RET V804M mutant at 10 uM by KINOMEscan analysis relative to control.
For assay [26], the target named is Fibroblast growth factor receptor 4 (Homo sapiens) (UniProt P22455). Briefly: Inhibition of T7 bacteriophage fused human FGFR4 at 10 uM by KINOMEscan analysis relative to control; values are per cent of control.
The target in assay [27] is Casein kinase II subunit alpha' (Homo sapiens) (UniProt P19784). Kind of assay: Inhibition of T7 bacteriophage fused human CSNK2A2 at 10 uM by KINOMEscan analysis relative to control; values are per cent of control.
The test system of assay [28] is Leucine-rich repeat serine/threonine-protein kinase 2 (Homo sapiens), Q5S007 [A2016T]. Kind of assay: Inhibition of drug-resistant GFP-tagged LRRK2 A2016T mutant phosphorylation at Ser935 residue (unknown origin) transfected in HEK293 cells upto 3 uM incubated for 90 mins by immunoblot analysis. The assay is classed as cell-based. The method, boiled down:
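HEK293 cells stably expressing GFP-LRRK2 variants, grown in DMEM with 10% FBS, 2 mM glutamine and penicillin/streptomycin. Compound added from DMSO stock (final DMSO ≤1%) at increasing concentrations for 90 min, DMSO control. Cells were PBS-washed and lysed in Triton X-100 lysis buffer. Lysates were run on 8% SDS-PAGE and immunoblotted with rabbit monoclonals against pSer910, pSer935 and total LRRK2.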
A general note: A western blot detects proteins with antibodies after separation by electrophoresis.

Assay [29] concerns the target 3-phosphoinositide-dependent protein kinase 1 (Homo sapiens) (UniProt O15530). Kind of assay: Inhibition of PDK1 Lys1 labeling site in human PC-3 cell lysate at 10 uM by KiNativ profiling analysis relative to control.
Target sequence in this assay (O15530 whole entry, looked up, the tested form may be a part, canonical isoform): as the sequence (O15530 whole entry, the tested form may be a part, canonical isoform) above

Active and inactive are the calls of the source. The calls are words filed in the database; no cut-off is given here.

Here are results for 2 compounds from ChEMBL document CHEMBL5678810.

As usually defined, the inhibition is how much of the control response was suppressed. By residual activity is commonly meant the activity still measured, relative to the control. Read a high residual activity as much activity left.

Sequence of Serine/threonine-protein kinase PknB (Mycobacterium tuberculosis) (P9WI81 whole entry, the tested form may be a part): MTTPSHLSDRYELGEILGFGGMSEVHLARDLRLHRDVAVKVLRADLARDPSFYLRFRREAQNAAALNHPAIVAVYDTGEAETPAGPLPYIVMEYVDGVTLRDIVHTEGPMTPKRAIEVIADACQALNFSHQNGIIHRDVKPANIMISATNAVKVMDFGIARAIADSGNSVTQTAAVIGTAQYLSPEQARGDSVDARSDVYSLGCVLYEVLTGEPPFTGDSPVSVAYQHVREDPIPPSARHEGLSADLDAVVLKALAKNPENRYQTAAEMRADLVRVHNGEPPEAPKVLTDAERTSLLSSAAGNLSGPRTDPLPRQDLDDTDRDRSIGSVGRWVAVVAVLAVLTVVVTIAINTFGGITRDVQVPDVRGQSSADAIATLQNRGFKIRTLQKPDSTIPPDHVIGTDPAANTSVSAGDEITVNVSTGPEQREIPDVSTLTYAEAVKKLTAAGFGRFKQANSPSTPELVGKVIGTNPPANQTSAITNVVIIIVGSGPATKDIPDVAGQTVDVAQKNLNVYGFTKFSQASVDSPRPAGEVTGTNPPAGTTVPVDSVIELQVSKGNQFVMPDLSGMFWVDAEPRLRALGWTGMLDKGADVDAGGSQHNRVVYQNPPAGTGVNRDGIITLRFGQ
Sequence of Calcium/calmodulin-dependent protein kinase type II subunit alpha (Homo sapiens) (Q9UQM7 whole entry, the tested form may be a part): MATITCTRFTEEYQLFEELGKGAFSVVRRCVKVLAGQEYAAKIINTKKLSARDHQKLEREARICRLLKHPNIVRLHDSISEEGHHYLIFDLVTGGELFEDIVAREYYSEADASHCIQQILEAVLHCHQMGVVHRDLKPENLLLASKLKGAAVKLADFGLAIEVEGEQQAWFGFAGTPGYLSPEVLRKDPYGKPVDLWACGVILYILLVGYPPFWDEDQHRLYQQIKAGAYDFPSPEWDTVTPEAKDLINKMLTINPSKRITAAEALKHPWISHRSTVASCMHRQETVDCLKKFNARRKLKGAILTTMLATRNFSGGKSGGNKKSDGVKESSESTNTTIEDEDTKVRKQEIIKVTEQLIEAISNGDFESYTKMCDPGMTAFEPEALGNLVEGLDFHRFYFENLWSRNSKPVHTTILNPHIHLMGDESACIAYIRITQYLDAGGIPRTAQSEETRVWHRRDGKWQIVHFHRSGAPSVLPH
Sequence of Dual specificity protein kinase CLK4 (Homo sapiens) (Q9HAZ1 whole entry, looked up, the tested form may be a part, canonical isoform): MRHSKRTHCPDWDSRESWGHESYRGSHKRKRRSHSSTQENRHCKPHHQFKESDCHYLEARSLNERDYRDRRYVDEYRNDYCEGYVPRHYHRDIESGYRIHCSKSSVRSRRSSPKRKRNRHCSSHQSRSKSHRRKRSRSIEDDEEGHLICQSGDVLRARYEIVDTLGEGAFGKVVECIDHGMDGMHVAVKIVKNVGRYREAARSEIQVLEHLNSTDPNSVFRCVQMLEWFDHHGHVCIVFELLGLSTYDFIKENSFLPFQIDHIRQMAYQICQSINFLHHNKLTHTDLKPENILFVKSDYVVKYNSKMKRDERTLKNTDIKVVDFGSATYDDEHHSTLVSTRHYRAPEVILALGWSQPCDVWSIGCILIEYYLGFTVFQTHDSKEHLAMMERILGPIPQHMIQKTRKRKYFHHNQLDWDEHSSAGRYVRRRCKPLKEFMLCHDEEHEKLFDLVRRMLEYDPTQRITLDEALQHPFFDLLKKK
Sequence of Activin receptor type-2B (Homo sapiens) (Q13705 whole entry, the tested form may be a part): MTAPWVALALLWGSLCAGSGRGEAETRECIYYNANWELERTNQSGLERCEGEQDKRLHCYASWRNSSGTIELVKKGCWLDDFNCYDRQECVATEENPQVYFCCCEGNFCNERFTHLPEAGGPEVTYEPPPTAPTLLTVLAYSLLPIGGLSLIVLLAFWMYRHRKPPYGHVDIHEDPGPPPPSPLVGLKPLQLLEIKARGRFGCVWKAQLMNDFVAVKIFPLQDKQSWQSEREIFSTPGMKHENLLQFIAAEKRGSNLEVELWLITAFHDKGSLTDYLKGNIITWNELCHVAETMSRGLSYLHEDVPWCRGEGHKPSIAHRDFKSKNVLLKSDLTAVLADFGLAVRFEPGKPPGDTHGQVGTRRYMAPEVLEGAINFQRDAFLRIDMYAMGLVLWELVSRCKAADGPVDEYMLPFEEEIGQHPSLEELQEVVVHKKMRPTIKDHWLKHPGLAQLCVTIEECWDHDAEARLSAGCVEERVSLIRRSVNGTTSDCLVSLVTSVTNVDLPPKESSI
Sequence of Aurora kinase C (Homo sapiens) (Q9UQB9 whole entry, the tested form may be a part): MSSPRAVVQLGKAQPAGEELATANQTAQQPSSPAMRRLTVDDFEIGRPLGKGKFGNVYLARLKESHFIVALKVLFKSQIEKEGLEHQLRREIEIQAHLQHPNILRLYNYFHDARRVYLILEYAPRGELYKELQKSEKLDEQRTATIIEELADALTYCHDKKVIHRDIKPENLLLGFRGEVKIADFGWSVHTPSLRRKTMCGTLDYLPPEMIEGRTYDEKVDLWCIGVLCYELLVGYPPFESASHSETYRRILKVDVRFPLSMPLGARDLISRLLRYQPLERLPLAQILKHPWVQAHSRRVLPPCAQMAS
Sequence of RAC-alpha serine/threonine-protein kinase (Homo sapiens) (P31749 whole entry, the tested form may be a part): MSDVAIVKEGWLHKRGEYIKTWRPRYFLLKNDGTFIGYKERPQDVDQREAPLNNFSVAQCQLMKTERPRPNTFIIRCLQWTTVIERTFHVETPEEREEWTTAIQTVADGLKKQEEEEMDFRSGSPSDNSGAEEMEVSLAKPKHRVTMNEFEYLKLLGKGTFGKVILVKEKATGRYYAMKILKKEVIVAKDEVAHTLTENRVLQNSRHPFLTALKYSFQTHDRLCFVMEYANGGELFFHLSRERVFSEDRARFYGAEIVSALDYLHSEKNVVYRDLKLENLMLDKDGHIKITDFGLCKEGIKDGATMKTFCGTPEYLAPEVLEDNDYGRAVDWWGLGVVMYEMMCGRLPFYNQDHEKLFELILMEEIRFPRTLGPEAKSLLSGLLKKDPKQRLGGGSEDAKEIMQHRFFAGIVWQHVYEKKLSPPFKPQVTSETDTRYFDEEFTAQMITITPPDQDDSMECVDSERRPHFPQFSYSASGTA
Sequence of AP2-associated protein kinase 1 (Homo sapiens) (Q2M2I8 whole entry, looked up, the tested form may be a part): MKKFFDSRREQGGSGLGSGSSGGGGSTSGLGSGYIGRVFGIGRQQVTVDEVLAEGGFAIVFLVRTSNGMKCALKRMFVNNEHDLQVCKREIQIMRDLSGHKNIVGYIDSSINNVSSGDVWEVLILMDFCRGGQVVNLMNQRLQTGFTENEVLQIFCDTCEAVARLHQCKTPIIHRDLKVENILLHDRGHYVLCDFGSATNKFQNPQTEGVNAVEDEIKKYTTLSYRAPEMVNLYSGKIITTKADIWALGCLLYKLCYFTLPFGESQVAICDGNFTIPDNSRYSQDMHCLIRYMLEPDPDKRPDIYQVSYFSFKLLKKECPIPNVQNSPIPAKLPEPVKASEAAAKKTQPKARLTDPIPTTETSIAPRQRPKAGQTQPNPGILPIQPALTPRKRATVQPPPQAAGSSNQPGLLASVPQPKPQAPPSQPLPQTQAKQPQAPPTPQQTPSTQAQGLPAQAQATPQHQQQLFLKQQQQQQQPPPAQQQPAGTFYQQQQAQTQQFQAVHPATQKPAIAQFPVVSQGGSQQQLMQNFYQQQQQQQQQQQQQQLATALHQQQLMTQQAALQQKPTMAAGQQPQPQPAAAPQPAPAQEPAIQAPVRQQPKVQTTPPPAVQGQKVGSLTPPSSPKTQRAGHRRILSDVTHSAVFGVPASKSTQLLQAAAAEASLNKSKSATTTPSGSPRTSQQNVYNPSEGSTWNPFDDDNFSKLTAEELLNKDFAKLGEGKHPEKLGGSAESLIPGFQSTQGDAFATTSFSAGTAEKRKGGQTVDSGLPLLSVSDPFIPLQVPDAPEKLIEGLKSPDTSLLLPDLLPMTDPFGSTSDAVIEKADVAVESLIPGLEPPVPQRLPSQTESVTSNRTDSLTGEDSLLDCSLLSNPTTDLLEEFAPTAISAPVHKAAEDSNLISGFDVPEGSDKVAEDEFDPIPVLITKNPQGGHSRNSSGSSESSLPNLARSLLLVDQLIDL

For the compound `COc1cc(N2CCC(N3CCN(C)CC3)CC2)ccc1Nc1ncc2c(n1)N(C)c1ccccc1C(=O)N2C`, the inhibition worked out at 84% in assay [1]; 17% in assay [2]; 100% in [3]; 58% in [4]; 100% in assay [5]; 79% in assay [6]. In addition, the inhibition in assay [7] was determined as 13%; in assay [8], 50%; in assay [9], 21%; in assay [10], 54%; in [11], 100%; in assay [12], 0.45%. Also, the inhibition in assay [13] was 100%; in assay [14], 100%; in assay [15] it was 84%; in assay [16], 100%; in assay [17] it was 100%; in assay [18], 65%. For the same compound, the inhibition in [19] came to 88%; in assay [20], 100%; in assay [21] it was 51%; in assay [22] it was 100%; in [23] it was 78%; in assay [24], 100%. Moreover, the inhibition in assay [25] came out at 80%. The residual activity worked out at 28% in assay [26] and 93% in assay [27].

For `CCOc1cc(C(=O)N2CCC(N3CCN(C)CC3)CC2)ccc1Nc1ncc2c(n1)N(C1CCCC1)c1ccccc1C(=O)N2C`, the inhibition entry in assay [28] was “inactive”. Moreover, the inhibition in [29] amounted to 0%.
